From paper PMC5760963 (Journal of Pharmaceutical Analysis, 2012)

How the values were obtained:
[1] = cited from earlier work
[2] = format: in vivo; conditions: human, plasma, po, 75 mg, 75 mg oral, fed, healthy Indian subjects, mean ±SD; for AUC(0-t): AUC 0–48, reference formulation (TAMIFLU); for AUC(0-inf): reference formulation (TAMIFLU); for half-life: t1/2, reference formulation (TAMIFLU)
Procedure, shortened: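 Healthy Indian volunteers (n=42), fed, single oral 75 mg capsule of test compound, test and reference formulations over two periods. Blood taken 0–48 h into K3EDTA tubes on ice (<10 °C). Plasma mixed 95:5 v/v with dichlorvos stock (4 mg/mL) and stored at −20 °C, then below −70 °C. Parent and carboxylate metabolite measured by validated LC–MS/MS. Calibration ranges were 0.5–200 and 2.0–800 ng/mL.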

[3] = cited from earlier work; for renal excretion (share of dose): 100 mg dose, as OSTC or as unchanged drug
[4] = Stability of analytes in spiked human plasma and wet extract; format: physicochemical; conditions: for Mean stability sample ±SD: n=6
Procedure, shortened: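 Human blank plasma spiked at LQC (OST/OSTC 1.5/6.0 ng/mL) and HQC (160/640 ng/mL), with dichlorvos as esterase inhibitor. Bench top (room temperature), autosampler (wet extract), freeze-thaw and long term (−20 °C, −70 °C) stability were tested, six replicates per level. Samples were thawed in an ice bath below 10 °C and extracted. Stability was read as analyte/IS area ratio by LC–MS/MS against freshly prepared comparison standards.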

[5] = hydrolysis controlled; cited from earlier work
[6] = following oral administration of OST in healthy volunteers
[7] = Bench top stability (ambient temperature), 12 h, HQC (160/640 ng/mL OST/OSTC)
[8] = Bench top stability (ambient temperature), 12 h, HQC, vs comparison samples
[9] = Bench top stability (ambient temperature), 12 h, LQC (1.5/6.0 ng/mL OST/OSTC)
[10] = Bench top stability (ambient temperature), 12 h, LQC, vs comparison samples
[11] = Freeze & thaw stability in plasma, 5 cycles, −20 °C, HQC
[12] = Freeze & thaw stability in plasma, 5 cycles, −20 °C, LQC
[13] = Freeze & thaw stability in plasma, 5 cycles, −70 °C, HQC
[14] = Freeze & thaw stability in plasma, 5 cycles, −70 °C, LQC
[15] = Long term stability in plasma: 61 days, −20 °C, HQC
[16] = Long term stability in plasma: 61 days, −20 °C, LQC
[17] = Long term stability in plasma: 61 days, −70 °C, HQC
[18] = Long term stability in plasma: 61 days, −70 °C, LQC
[19] = Wet extract stability (5 °C), 25 h, HQC
[20] = Wet extract stability (5 °C), 25 h, LQC
[21] = Wet extract stability (25 °C), 10 h, HQC
[22] = Wet extract stability (25 °C), 10 h, LQC

AUC(0-t) [2] [ng·h/mL] | AUC(0-inf) [2] [ng·h/mL] | half-life [2] [h] | Mean stability sample ±SD [4, 7] [ng/mL] | Change (%) [4, 8] [%] | Mean stability sample ±SD [4, 9] [ng/mL] | Change (%) [4, 10] [%] | Change (%) [4, 11] [%] | Mean stability sample ±SD [4, 11] [ng/mL] | Change (%) [4, 12] [%] | Mean stability sample ±SD [4, 12] [ng/mL] | Change (%) [4, 13] [%] | Mean stability sample ±SD [4, 13] [ng/mL] | Change (%) [4, 14] [%] | Mean stability sample ±SD [4, 14] [ng/mL] | Change (%) [4, 15] [%] | Mean stability sample ±SD [4, 15] [ng/mL] | Change (%) [4, 16] [%] | Mean stability sample ±SD [4, 16] [ng/mL] | Compound | renal excretion (share of dose) [3] [%] | also measured
3900 ± 721 | 3990 ± 729 | 7.5 ± 0.96 | 653.1 ± 23.7 | 1.40 | 5.841 ± 0.495 | 1.40 | −1.57 | 626.2 ± 22.7 | −2.79 | 5.583 ± 0.553 | −1.57 | 626.0 ± 25.6 | 0.35 | 5.762 ± 0.394 | −0.85 | 698.4 ± 16.6 | 2.72 | 6.791 ± 0.273 | CCC(CC)O[C@@H]1C=C(C(=O)O)C[C@H](N)[C@H]1NC(C)=O [Oseltamivir carboxylate, oseltamivir carboxylate] | 63 | protein bound [1]: about 43%; time to maximum plasma levels (Cmax) [3, 6]: ≤ 5 h; time until detectable in plasma [3, 6]: about 30 min; Change (%) [4, 17]: 0.43%; Mean stability sample ±SD [4, 17]: 707.4 ± 19.0 ng/mL; Change (%) [4, 18]: −1.82%; Mean stability sample ±SD [4, 18]: 6.492 ± 0.328 ng/mL; Change (%) [4, 19]: 0.47%; Mean stability sample ±SD [4, 19]: 647.2 ± 18.2 ng/mL; Change (%) [4, 20]: 4.55%; Mean stability sample ±SD [4, 20]: 5.983 ± 0.556 ng/mL; Change (%) [4, 21]: −0.31%; Mean stability sample ±SD [4, 21]: 642.4 ± 13.4 ng/mL; Change (%) [4, 22]: 5.77%; Mean stability sample ±SD [4, 22]: 6.050 ± 0.393 ng/mL
153 ± 35 | 163 ± 37 | 4.97 ± 3.27 | 167.0 ± 9.5 | 0.60 | 1.430 ± 0.043 | 2.14 | −3.05 | 159.3 ± 9.1 | −4.23 | 1.364 ± 0.075 | −2.44 | 160.2 ± 5.4 | 1.41 | 1.442 ± 0.070 | 1.18 | 172.3 ± 3.9 | −3.61 | 1.635 ± 0.096 | CCOC(=O)C1=C[C@@H](OC(CC)CC)[C@H](NC(C)=O)[C@@H](N)C1 [Oseltamivir, oseltamivir] | 3 | stability of OST concentration in samples kept on ice [5]: up to 1 h; Change (%) [4, 17]: 0.59%; Mean stability sample ±SD [4, 17]: 171.1 ± 3.7 ng/mL; Change (%) [4, 18]: −1.81%; Mean stability sample ±SD [4, 18]: 1.632 ± 0.035 ng/mL; Change (%) [4, 19]: 1.81%; Mean stability sample ±SD [4, 19]: 169.2 ± 7.4 ng/mL; Change (%) [4, 20]: 5.71%; Mean stability sample ±SD [4, 20]: 1.481 ± 0.086 ng/mL; Change (%) [4, 21]: 3.61%; Mean stability sample ±SD [4, 21]: 172.1 ± 10.4 ng/mL; Change (%) [4, 22]: 4.29%; Mean stability sample ±SD [4, 22]: 1.460 ± 0.077 ng/mL
